Results reported in ChEMBL document CHEMBL5678798 (Clin Cancer Res, 2009).
Calls of active or inactive are those of the source. The rule behind the calls is not given here.

Legend:
[1] = Toxicity in nu/nu CD-1 mouse implanted with mouse NIH-3T3/LISN cells assessed as reduction in body weight at 30 mg/kg, po for 21 days; assay type: organism-based; conditions: in vivo, 504 h, time 21 day
[2] = biological target: Cytoplasmic tyrosine-protein kinase BMX (Homo sapiens, UniProt P51813); assay: Inhibition of N-terminal His6-tagged recombinant full-length human BMX expressed in baculovirus infected Sf21 cells by filter binding assay
Sequence of Cytoplasmic tyrosine-protein kinase BMX (P51813 whole entry): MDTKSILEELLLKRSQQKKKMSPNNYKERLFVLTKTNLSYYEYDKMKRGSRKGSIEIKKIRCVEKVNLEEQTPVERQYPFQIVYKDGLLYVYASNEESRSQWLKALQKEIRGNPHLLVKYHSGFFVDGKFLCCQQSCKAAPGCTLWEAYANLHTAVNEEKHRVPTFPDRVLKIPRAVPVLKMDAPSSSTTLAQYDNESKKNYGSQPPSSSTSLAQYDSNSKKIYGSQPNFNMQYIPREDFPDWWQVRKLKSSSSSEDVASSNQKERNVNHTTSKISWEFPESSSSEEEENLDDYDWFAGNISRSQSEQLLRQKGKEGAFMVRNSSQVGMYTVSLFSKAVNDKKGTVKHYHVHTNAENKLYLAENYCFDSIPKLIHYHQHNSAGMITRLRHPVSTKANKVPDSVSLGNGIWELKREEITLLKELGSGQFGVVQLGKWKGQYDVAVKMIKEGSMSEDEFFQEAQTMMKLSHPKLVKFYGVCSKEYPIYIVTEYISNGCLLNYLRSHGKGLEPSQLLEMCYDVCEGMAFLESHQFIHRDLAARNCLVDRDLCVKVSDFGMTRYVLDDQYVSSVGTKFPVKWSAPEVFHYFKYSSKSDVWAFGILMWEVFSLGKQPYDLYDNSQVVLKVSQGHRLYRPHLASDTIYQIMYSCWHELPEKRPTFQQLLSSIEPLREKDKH

[3] = biological target: Serine/threonine-protein kinase tousled-like 2 (Homo sapiens) (UniProt Q86UE8); assay: Inhibition of N-terminal 6His-tagged recombinant human TLK2 (388 to end residues) expressed in baculovirus infected Sf21 cells at 0.3 uM by filter binding assay relative to control
Sequence of Serine/threonine-protein kinase tousled-like 2 (Homo sapiens) (Q86UE8 whole entry, looked up): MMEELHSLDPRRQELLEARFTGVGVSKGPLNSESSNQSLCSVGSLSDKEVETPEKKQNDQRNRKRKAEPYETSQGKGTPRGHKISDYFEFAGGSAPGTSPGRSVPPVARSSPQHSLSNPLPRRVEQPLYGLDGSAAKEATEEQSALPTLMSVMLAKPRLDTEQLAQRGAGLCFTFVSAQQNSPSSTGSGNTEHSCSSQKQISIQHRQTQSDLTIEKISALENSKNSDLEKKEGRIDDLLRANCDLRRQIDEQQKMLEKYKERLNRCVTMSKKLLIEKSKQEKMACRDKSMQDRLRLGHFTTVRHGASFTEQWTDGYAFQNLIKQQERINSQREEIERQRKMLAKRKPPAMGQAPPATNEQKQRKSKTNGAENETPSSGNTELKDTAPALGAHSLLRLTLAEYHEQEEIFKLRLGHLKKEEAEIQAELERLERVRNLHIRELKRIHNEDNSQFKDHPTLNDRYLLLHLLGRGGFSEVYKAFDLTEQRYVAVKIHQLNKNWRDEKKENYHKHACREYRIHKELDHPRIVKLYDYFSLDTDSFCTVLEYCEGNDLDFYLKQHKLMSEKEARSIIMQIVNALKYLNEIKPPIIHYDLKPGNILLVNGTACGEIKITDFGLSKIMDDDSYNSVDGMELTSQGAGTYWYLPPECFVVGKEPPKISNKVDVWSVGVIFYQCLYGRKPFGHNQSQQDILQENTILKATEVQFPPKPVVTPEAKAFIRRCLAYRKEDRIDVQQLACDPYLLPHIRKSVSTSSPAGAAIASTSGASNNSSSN
Summary of the method: (§1)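 Outsourced single-concentration screen in a commercial panel of 233 protein kinases, run as radiometric filter-binding activity assays. Test agent was tested at 0.3 or 3 µmol/L, as given in each line, from a 10 mmol/L DMSO stock. Activity is expressed as percent inhibition relative to control.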

[4] = biological target: Inhibitor of nuclear factor kappa-B kinase subunit alpha (Homo sapiens, UniProt O15111); assay: Inhibition of IKK1 (unknown origin)
[5] = biological target: Insulin receptor (Mus musculus) (UniProt P15208); conditions: CD-1, dose 30.0 mg/kg, route po, time 21.0 day
Sequence of Insulin receptor (Mus musculus) (P15208 28-748 limits assumed): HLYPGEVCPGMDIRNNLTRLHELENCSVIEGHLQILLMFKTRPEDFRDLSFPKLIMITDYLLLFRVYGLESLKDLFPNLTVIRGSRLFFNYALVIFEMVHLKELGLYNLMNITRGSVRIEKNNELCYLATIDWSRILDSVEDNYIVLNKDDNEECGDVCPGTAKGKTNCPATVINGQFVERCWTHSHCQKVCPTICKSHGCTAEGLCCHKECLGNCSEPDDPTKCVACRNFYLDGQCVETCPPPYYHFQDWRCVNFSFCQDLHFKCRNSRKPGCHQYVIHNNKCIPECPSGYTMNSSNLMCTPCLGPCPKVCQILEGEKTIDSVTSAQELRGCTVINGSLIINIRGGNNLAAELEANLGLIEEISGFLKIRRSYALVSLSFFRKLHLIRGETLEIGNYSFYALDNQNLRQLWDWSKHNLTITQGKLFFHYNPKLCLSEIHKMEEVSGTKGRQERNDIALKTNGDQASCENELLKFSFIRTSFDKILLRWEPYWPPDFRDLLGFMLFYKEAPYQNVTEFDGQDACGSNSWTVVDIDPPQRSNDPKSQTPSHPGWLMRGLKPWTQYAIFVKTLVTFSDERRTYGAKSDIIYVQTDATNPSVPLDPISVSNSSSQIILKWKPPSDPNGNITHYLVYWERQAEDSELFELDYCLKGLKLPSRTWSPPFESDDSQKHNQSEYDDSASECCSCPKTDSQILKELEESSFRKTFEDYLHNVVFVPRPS
Sequence of Insulin receptor (Mus musculus) (P15208 753-1372 limits assumed): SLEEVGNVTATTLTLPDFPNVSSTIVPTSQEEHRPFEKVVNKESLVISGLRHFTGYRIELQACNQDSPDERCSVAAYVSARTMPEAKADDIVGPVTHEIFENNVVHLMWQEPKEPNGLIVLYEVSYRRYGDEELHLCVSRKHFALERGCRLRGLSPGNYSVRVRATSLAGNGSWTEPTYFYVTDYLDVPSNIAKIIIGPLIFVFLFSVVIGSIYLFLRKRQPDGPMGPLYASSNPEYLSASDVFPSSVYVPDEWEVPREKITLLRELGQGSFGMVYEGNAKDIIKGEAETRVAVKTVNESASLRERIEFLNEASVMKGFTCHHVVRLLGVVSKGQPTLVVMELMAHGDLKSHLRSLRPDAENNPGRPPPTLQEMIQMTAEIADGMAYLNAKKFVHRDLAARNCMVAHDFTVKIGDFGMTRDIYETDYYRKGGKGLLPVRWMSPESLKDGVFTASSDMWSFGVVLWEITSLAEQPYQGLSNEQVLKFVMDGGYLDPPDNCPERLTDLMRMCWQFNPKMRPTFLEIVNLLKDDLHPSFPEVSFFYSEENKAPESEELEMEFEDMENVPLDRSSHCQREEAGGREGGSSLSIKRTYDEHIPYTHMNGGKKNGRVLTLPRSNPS

[6] = biological target: Vascular endothelial growth factor receptor 1 (Homo sapiens) (UniProt P17948); assay: Inhibition of N-terminal GST-tagged recombinant human Flt1 (783 to end residues) expressed in baculovirus infected Sf21 cells at 0.3 uM by filter binding assay relative to control; summary of the method: as §1
[7] = Cytotoxicity against HFF cells assessed as reduction in cell viability after 72 hrs by CellTiter-Glo assay; assay type: toxicity, cell-based; conditions: human
Summary of the method: (§2)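 Cells seeded in 96-well plates, left overnight at 37°C, then exposed to a range of test concentrations for 72 h. Viability read by CellTiter-Glo luminescence; IC50 from four-parameter curve fit. Lines kept at 37°C, 5% CO2, in recommended growth medium.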

[8] = biological target: Focal adhesion kinase 1 (Homo sapiens, UniProt Q05397); assay: Inhibition of N-terminal 6His-tagged recombinant human FAK (411 to 686 residues) expressed in baculovirus infected Sf21 cells by filter binding assay
[9] = biological target: RAC-beta serine/threonine-protein kinase (Homo sapiens, UniProt P31751); assay: Inhibition of AKT2 (unknown origin)
Sequence of RAC-beta serine/threonine-protein kinase (P31751 whole entry): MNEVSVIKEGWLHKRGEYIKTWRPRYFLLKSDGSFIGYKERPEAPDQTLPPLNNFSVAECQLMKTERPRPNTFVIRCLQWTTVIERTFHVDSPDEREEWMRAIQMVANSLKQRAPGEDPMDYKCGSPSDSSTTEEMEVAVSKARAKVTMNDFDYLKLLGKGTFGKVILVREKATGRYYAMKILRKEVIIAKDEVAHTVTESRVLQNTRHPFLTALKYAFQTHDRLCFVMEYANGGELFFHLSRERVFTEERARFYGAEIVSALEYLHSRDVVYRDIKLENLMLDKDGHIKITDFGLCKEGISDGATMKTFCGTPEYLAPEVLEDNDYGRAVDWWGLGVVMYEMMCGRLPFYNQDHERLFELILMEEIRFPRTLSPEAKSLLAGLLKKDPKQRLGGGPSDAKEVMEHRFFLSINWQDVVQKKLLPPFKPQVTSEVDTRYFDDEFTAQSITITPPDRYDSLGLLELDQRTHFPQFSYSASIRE

[10] = biological target: Serine/threonine-protein kinase TAO2 (Homo sapiens) (UniProt Q9UL54); assay: Inhibition of N-terminal 6His-tagged recombinant human TAO2 expressed in Sf21 cells at 3 uM by filter binding assay relative to control; summary of the method: as §1
Sequence of Serine/threonine-protein kinase TAO2 (Homo sapiens) (Q9UL54 whole entry): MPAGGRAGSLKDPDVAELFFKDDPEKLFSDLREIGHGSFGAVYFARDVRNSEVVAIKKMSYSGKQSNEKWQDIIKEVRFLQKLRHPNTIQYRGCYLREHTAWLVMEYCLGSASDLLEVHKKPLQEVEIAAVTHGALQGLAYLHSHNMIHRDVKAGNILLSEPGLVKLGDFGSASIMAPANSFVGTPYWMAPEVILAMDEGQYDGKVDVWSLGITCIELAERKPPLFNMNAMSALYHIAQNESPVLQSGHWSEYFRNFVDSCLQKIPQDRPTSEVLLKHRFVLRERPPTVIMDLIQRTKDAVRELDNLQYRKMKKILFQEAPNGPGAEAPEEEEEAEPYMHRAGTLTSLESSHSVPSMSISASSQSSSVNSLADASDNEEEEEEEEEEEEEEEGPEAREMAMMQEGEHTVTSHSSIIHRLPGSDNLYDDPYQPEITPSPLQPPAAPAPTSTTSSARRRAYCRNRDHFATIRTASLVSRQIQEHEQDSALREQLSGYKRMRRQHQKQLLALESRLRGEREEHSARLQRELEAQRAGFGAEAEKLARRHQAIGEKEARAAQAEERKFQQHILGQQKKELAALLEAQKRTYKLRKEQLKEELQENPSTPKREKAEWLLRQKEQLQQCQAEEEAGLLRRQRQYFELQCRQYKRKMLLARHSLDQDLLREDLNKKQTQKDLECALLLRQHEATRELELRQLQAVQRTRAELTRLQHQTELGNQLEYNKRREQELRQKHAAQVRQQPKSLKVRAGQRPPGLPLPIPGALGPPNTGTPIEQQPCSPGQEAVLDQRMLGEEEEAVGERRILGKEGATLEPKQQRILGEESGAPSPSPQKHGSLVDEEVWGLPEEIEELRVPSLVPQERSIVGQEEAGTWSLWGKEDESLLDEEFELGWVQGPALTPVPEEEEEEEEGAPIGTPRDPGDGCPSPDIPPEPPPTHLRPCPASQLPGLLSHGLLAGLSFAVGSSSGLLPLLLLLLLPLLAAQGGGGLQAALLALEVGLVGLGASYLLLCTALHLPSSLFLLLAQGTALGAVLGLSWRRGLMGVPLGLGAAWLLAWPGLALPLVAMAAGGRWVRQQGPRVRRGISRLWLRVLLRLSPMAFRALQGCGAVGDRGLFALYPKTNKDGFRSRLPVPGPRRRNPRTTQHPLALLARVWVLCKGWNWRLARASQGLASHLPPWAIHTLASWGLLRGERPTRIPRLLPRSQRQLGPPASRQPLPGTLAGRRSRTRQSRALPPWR

[11] = biological target: MAP kinase-interacting serine/threonine-protein kinase 2 (Homo sapiens) (UniProt Q9HBH9); assay: Inhibition of N-terminal 6His-tagged recombinant human full-length Mnk2 expressed in baculovirus infected Sf21 cells at 3 uM by filter binding assay relative to control; summary of the method: as §1
[12] = biological target: Activated CDC42 kinase 1 (Homo sapiens) (UniProt Q07912); assay: Inhibition of N-terminal GST-tagged recombinant human ACK1 (1 to 389 residues) expressed in baculovirus infected Sf21 cells at 3 uM by filter binding assay relative to control; summary of the method: as §1
[13] = biological target: cGMP-dependent protein kinase 1 (Homo sapiens) (UniProt Q13976); assay: Inhibition of N-terminal 6His-tagged recombinant full-length human PKG1beta expressed in baculovirus infected Sf21 cells at 3 uM by filter binding assay relative to control
Summary of the method: (§3)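 KinaseProfiler panel of 233 kinases: radiometric filter-binding activity assays with compound at 0.3 or 3 µmol/L. Read-out is percent inhibition.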

[14] = biological target: Serine/threonine-protein kinase Nek3 (Homo sapiens) (UniProt P51956); assay: Inhibition of N-terminal 6His-tagged recombinant full length human NEK3 expressed in baculovirus infected Sf21 cells at 3 uM by filter binding assay relative to control; summary of the method: as §3
[15] = Toxicity in nu/nu CD-1 mouse xenografted with human BXPC-3 cells assessed as reduction in body weight at 30 mg/kg, po for 21 days relative to control; assay type: organism-based; conditions: in vivo, 504 h, time 21 day
[16] = Cytotoxicity against human PREC cells assessed as reduction in cell viability after 72 hrs by CellTiter-Glo assay; assay type: toxicity, cell-based; summary of the method: as §2
[17] = biological target: Glycogen synthase kinase-3 alpha (Homo sapiens) (UniProt P49840); assay: Inhibition of N-terminal His6-tagged recombinant human GSK3alpha (2 to end residues) expressed in Sf21 cells at 0.3 uM by filter binding assay relative to control
[18] = Cytotoxicity against human PREC cells assessed as growth inhibition after 72 hrs by CellTiter-Glo assay relative to control; assay type: toxicity, cell-based; conditions: read-out: GI
[19] = test system: COLO 205; assay: Induction of cell cycle arrest in human COLO 205 cells assessed as effect on sub-2N-DNA content at 0.03 to 10 uM incubated for 24 to 48 hrs by propidium iodide staining based flow cytometric analysis; assay type: functional; conditions: dose 0.03-10 µM, time lower 24.0 hrs, time upper […]
Summary of the method: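 COLO 205, MCF-7 or NCI-H929 cells seeded in 96-well plates overnight at 37°C, then exposed to DMSO or increasing compound concentrations for 24 or 48 h. Fixed and stained with propidium iodide (Vindelov method), then analysed by flow cytometry for sub-G1, G1, S and G2-M fractions. Experiment repeated twice.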

[20] = biological target: Serine/threonine-protein kinase tousled-like 2 (Homo sapiens) (UniProt Q86UE8); assay: Inhibition of N-terminal 6His-tagged recombinant human TLK2 (388 to end residues) expressed in baculovirus infected Sf21 cells at 3 uM by filter binding assay relative to control; summary of the method: as §1
[21] = biological target: SRSF protein kinase 1 (Homo sapiens) (UniProt Q96SB4); assay: Inhibition of N-terminal GST-tagged recombinant human SRPK1 expressed in Escherichia coli at 0.3 uM by filter binding assay relative to control; summary of the method: as §1
[22] = test system: A673; assay: Antiproliferative activity against human A673 cells assessed as reduction in cell viability after 72 hrs by CellTiter-Glo assay; assay type: functional, cell-based; conditions: A673, 72 h; summary of the method: as §2
[23] = biological target: Serine/threonine-protein kinase BRSK1 (Homo sapiens) (UniProt Q8TDC3); assay: Inhibition of N-terminal 6His-tagged recombinant human BrSK1 (2 to end residues) expressed in baculovirus infected Sf21 cells at 3 uM by filter binding assay relative to control; summary of the method: as §1
[24] = biological target: Tyrosine-protein kinase Blk (Mus musculus) (UniProt P16277); assay: Inhibition of N-terminal His6-tagged recombinant full-length mouse Blk expressed in baculovirus infected Sf21 cells at 3 uM by filter binding assay relative to control; summary of the method: as §1
Sequence of Tyrosine-protein kinase Blk (Mus musculus) (P16277 whole entry): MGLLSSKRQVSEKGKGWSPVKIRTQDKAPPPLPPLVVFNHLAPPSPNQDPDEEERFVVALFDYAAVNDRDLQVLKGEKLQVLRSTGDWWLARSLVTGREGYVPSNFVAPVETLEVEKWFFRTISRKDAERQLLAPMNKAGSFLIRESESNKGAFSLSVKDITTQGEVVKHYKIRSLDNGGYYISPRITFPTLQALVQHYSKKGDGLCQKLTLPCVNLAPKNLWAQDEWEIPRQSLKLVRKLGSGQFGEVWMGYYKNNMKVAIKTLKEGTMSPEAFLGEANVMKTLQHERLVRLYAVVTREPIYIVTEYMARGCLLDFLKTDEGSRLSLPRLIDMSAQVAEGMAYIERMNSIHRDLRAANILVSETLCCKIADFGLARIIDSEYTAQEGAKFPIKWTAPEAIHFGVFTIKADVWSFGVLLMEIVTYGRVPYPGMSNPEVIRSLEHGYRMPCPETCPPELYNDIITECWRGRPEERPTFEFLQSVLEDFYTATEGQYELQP

[25] = Antiproliferative activity against human RDES cells assessed as reduction in cell viability after 72 hrs by CellTiter-Glo assay; assay type: functional, cell-based; conditions: RD-ES; summary of the method: as §2
[26] = biological target: Proto-oncogene tyrosine-protein kinase receptor Ret (Homo sapiens) (UniProt P07949); assay: Inhibition of N-Terminal GST-tagged recombinant human Ret (658 to end residues) expressed in baculovirus infected Sf21 cells at 0.3 uM by filter binding assay relative to control; summary of the method: as §3
[27] = biological target: Insulin receptor (Mus musculus) (UniProt P15208); conditions: CD-1, dose 30.0 mg/kg, route po, time 2-24 hrs

Q: For `CCc1cc(Nc2nccc(-c3c(-c4ccc(OC)c(C(=O)Nc5c(F)cccc5F)c4)nc4ccccn34)n2)c(OC)cc1N1CCC(N2CCN(S(C)(=O)=O)CC2)CC1`, which Activity [1] is on record?
A: The Activity was “Non-Toxic”.

Q: What about the IC50 [2] of the same molecule?
A: The IC50 was 1210 nM.

Q: And the inhibition [3]?
A: The inhibition was 0%.

Q: What about the IC50 [4] of the same molecule?
A: Its IC50 is 13000 nM.

Q: What about the inhibition [5] of the same molecule?
A: The inhibition was “inactive”.

Q: What about the inhibition [6] of the same molecule?
A: Its inhibition is 10%.

Q: What about the IC50 at 72 h [7] of the same molecule?
A: The IC50 at 72 h was > 20000 nM.

Q: What about the IC50 [8] of the same molecule?
A: Its IC50 is 362 nM.

Q: What about the IC50 [9] of the same molecule?
A: Its IC50 is > 10000 nM.

Q: And the inhibition [10]?
A: The inhibition was 1%.

Q: What about the inhibition [11] of the same molecule?
A: Its inhibition is 24%.

Q: What about the inhibition [12] of the same molecule?
A: Its inhibition is 34%.

Q: What about the inhibition [13] of the same molecule?
A: Its inhibition is 32%.

Q: What about the inhibition [14] of the same molecule?
A: Its inhibition is 16%.

Q: And the Activity [15]?
A: The Activity was “Non-Toxic”.

Q: And the IC50 at 72 h [16]?
A: The IC50 at 72 h was 68 nM.

Q: What about the inhibition [17] of the same molecule?
A: The inhibition was -10%.

Q: And the inhibition at 72 h [18]?
A: The inhibition at 72 h was 45%.

Q: What about the Activity [19] of the same molecule?
A: The Activity was “inactive”.

Q: And the inhibition [20]?
A: Its inhibition is 0%.

Q: And the inhibition [21]?
A: Its inhibition is 1%.

Q: What about the IC50 [22] of the same molecule?
A: The IC50 was > 30000 nM.

Q: And the inhibition [23]?
A: Its inhibition is 24%.

Q: What about the inhibition [24] of the same molecule?
A: The inhibition was 22%.

Q: What about the IC50 [25] of the same molecule?
A: The IC50 was 62 nM.

Q: And the inhibition [26]?
A: Its inhibition is 30%.

Q: What about the inhibition [27] of the same molecule?
A: Its inhibition is “inactive”.
